The source of these data is ChEMBL document CHEMBL2177098, “Synthesis and evaluation of novel ¹⁸F labeled 2-pyridinylbenzoxazole and 2-pyridinylbenzothiazole derivatives as ligands for positron emission tomography (PET) imaging of β-amyloid plaques” (J Med Chem, 2012).

Molecules are shown by their SMILES. The source made the active and inactive calls. The rule behind the calls is not given here.

The species named for assay [1] is Mus musculus. The assay can be described thus: Binding affinity to amyloid beta plaques in transgenic C57BL6 mouse cortex expressing APP Swedish mutant/PSEN1 at 370 KBq/100 ul after 1 hr by thioflavinS-staining method. As to conditions: tested as the 18F-labelled form. Put shortly: (§1)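 Paraffin brain sections from 12-month-old Tg mice (C57BL6, APPswe/PSEN1) and age-matched controls, deparaffinized through xylene and graded ethanol, then PBS (0.2 M, pH 7.4) 30 min. Incubated with 18F tracer (370 KBq per 100 μL) 1 h at room temperature, washed in 40% EtOH, rinsed in water, then phosphor plate exposure 2 h. The same sections were afterwards stained with 0.125% thioflavin S in 10% EtOH for 3 min and washed in 40% EtOH.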

The species entered for assay [2] is Mus musculus. Nature of the assay: Binding affinity to amyloid beta plaques in transgenic C57BL6 mouse hippocampus expressing APP Swedish mutant/PSEN1 at 370 KBq/100 ul after 1 hr by autoradiographic analysis. In kind it is tissue-based. The settings on record: tested as the 18F-labelled form. Put shortly:
as §1

Assay [3] in a line: Displacement of [125I]-IMPY from amyloid beta (1 to 42) fibrils after 2 hrs by gamma-counting analysis. Put shortly: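 Competition binding with aggregated Aβ1-42 fibrils and [125I]IMPY (60000−100000 cpm/100 μL) in 0.05% BSA (1 mL total); inhibitors 10⁻⁴−10^−8.5 M in ethanol. Incubated 37 °C for 2 h, then GF/B vacuum filtration with PBS (0.02 M, pH 7.4) washes and γ counting. Three repeats; IC50 converted to Ki by Cheng−Prusoff.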

The species named for assay [4] is Mus musculus. Nature of the assay: Binding affinity to amyloid beta plaques in transgenic C57BL6 mouse hippocampus expressing APP Swedish mutant/PSEN1 at 370 KBq/100 ul after 1 hr by thioflavinS-staining method. The format is tissue-based. The settings on record: tested as the 18F-labelled form. The essentials: as §1
The species entered for assay [5] is Mus musculus. Nature of the assay: Binding affinity to amyloid beta plaques in transgenic C57BL6 mouse cortex expressing APP Swedish mutant/PSEN1 at 370 KBq/100 ul after 1 hr by autoradiographic analysis. The settings on record: tested as the 18F-labelled form. Put shortly: as §1

One may read the Ki as a measure of affinity in units of concentration, obtained from inhibition or displacement. Higher therefore signals weaker binding. For `CN(C)c1ccc(-c2nc3ccc(OCCOCCOCCF)cc3s2)cn1`, the outcome in assay [1], in assay [2], in assay [4] and in assay [5] was Active. Moreover, the affinity in assay [3], expressed as Ki, was 5.8 nM.
